Test system: normal human dermal fibroblast (HDF) cells
Assay: MTT cytotoxicity assay, normal HDF cells
Type: cell-based
Conditions: 48 h, read-out: In vitro antiproliferative effects (IC50) HDF
In short: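 Cells came from the National Cell Bank of Iran and were grown in RPMI-1640 or DMEM with 10% FBS at 37 °C, 5% CO2 and 100% humidity. Test compounds in 0.1% DMSO (n = 3) were incubated 48 h, then MTT for 3 h, with formazan OD read at 570 nm. Controls were 0.1% DMSO (negative) and etoposide (positive). IC50 came from dose–response curves, mean ± SE of at least three independent experiments.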

SMILES | IC50 [µM]
COC(=O)c1c(-c2ccccc2F)c2n(c1C(=O)OC)CCn1cccc1-2 [5i, Dimethyl-1-(2-fluorophenyl)-5,6-dihydrodipyrrolo[1,2-a:2′,1′-c]pyrazine-2,3-dicarboxylate] | > 100
COC(=O)c1c(-c2cccc(C)c2)c2n(c1C(=O)OC)CCn1cccc1-2 [5e, Dimethyl-1-(3-tolyl)-5,6-dihydrodipyrrolo[1,2-a:2′,1′-c]pyrazine-2,3-dicarboxylate] | > 100
Cc1ccccc1-c1c2n(c3c(=O)[nH]nc(O)c13)CCn1cccc1-2 [7c, 11-Hydroxy-12-(o-tolyl)-5,6-dihydropyrrolo[2″,1″:3′,4′]pyrazino[1′,2′:1,5]pyrrolo[2,3-d] pyridazin-8(9H)-one] | > 100
COC(=O)c1c(-c2ccc([N+](=O)[O-])cc2)c2n(c1C(=O)OC)CCn1cccc1-2 [5p, Dimethyl-1-(4-nitrophenyl)-5,6-dihydrodipyrrolo[1,2-a:2′,1′-c]pyrazine-2,3-dicarboxylate] | > 100
COC(=O)c1c(-c2ccccc2)c2n(c1C(=O)OC)CCn1cccc1-2 [5a, Dimethyl-1-phenyl-5,6-dihydrodipyrrolo[1,2-a:2′,1′-c]pyrazine-2,3-dicarboxylate] | > 100
COC(=O)c1c(-c2ccc(O)c(OC)c2)c2n(c1C(=O)OC)CCn1cccc1-2 [5q, Dimethyl-1-(4-hydroxy-3-methoxyphenyl)-5,6-dihydrodipyrrolo[1,2-a:2′,1′-c]pyrazine-2,3-dicarboxylate] | > 100
COC(=O)c1c(-c2cc(OC)c(OC)c(OC)c2)c2n(c1C(=O)OC)CCn1cccc1-2 [5s, Dimethyl-1-(3,4,5-trimethoxyphenyl)-5,6-dihydrodipyrrolo[1,2-a:2′,1′-c]pyrazine-2,3-dicarboxylate] | > 100
O=c1[nH]nc(O)c2c(-c3cccc(O)c3)c3n(c12)CCn1cccc1-3 [7b, 11-Hydroxy-12-(3-hydroxyphenyl)-5,6-dihydropyrrolo[2″,1″:3′,4′]pyrazino[1′,2′:1,5] pyrrolo[2,3-d]pyridazin-8(9H)-one] | > 100
O=c1[nH]nc(O)c2c(-c3ccc(F)cc3)c3n(c12)CCn1cccc1-3 [7h, 12-(4-Fluorophenyl)-11-hydroxy-5,6-dihydropyrrolo[2″,1″:3′,4′]pyrazino[1′,2′:1,5] pyrrolo[2,3-d]pyridazin-8(9H)-one] | > 100
COC(=O)c1c(-c2ccc(F)cc2)c2n(c1C(=O)OC)CCn1cccc1-2 [5j, Dimethyl-1-(4-fluorophenyl)-5,6-dihydrodipyrrolo[1,2-a:2′,1′-c]pyrazine-2,3-dicarboxylate] | > 100
O=c1[nH]nc(O)c2c(-c3ccc(Br)cc3)c3n(c12)CCn1cccc1-3 [7l, 12-(4-Bromophenyl)-11-hydroxy-5,6-dihydropyrrolo[2″,1″:3′,4′]pyrazino[1′,2′:1,5] pyrrolo[2,3-d]pyridazin-8(9H)-one] | > 100
COC(=O)c1c(-c2cccc(O)c2)c2n(c1C(=O)OC)CCn1cccc1-2 [5c, Dimethyl-1-(3-hydroxyphenyl)-5,6-dihydrodipyrrolo[1,2-a:2′,1′-c]pyrazine-2,3-dicarboxylate] | > 100
COC(=O)c1c(-c2ccccc2O)c2n(c1C(=O)OC)CCn1cccc1-2 [5b, Dimethyl-1-(2-hydroxyphenyl)-5,6-dihydrodipyrrolo[1,2-a:2′,1′-c]pyrazine-2,3-dicarboxylate] | > 100
COC(=O)c1c(-c2ccc(OC)cc2)c2n(c1C(=O)OC)CCn1cccc1-2 [5h, Dimethyl-1-(4-methoxyphenyl)-5,6-dihydrodipyrrolo[1,2-a:2′,1′-c]pyrazine-2,3-dicarboxylate] | > 100
O=c1[nH]nc(O)c2c(-c3cccc(Br)c3)c3n(c12)CCn1cccc1-3 [7k, 12-(3-Bromophenyl)-11-hydroxy-5,6-dihydropyrrolo[2″,1″:3′,4′]pyrazino[1′,2′:1,5]pyrrolo [2,3-d]pyridazin-8(9H)-one] | > 100
COc1ccc(-c2c3n(c4c(=O)[nH]nc(O)c24)CCn2cccc2-3)cc1 [7g, 11-Hydroxy-12-(4-methoxyphenyl)-5,6-dihydropyrrolo[2″,1″:3′,4′]pyrazino[1′,2′:1,5] pyrrolo[2,3-d]pyridazin-8(9H)-one] | > 100
COC(=O)c1c(-c2ccccc2C)c2n(c1C(=O)OC)CCn1cccc1-2 [5d, Dimethyl-1-(2-tolyl)-5,6-dihydrodipyrrolo[1,2-a:2′,1′-c]pyrazine-2,3-dicarboxylate] | > 100
COC(=O)c1c(-c2cccc(OC)c2)c2n(c1C(=O)OC)CCn1cccc1-2 [5g, Dimethyl-1-(3-methoxyphenyl)-5,6-dihydrodipyrrolo[1,2-a:2′,1′-c]pyrazine-2,3-dicarboxylate] | > 100

SMILES | IC50 [µM]
COc1cc(-c2c3n(c4c(=O)[nH]nc(O)c24)CCn2cccc2-3)ccc1O [7o, 11-Hydroxy-12-(4-hydroxy-3-methoxyphenyl)-5,6-dihydropyrrolo[2″,1″:3′,4′]pyrazino [1′,2′:1,5]pyrrolo[2,3-d]pyridazin-8(9H)-one] | > 100
COc1cccc(-c2c3n(c4c(=O)[nH]nc(O)c24)CCn2cccc2-3)c1 [7f, 11-Hydroxy-12-(3-methoxyphenyl)-5,6-dihydropyrrolo[2″,1″:3′,4′]pyrazino[1′,2′:1,5] pyrrolo[2,3-d]pyridazin-8(9H)-one] | > 100
O=c1[nH]nc(O)c2c(-c3ccccc3)c3n(c12)CCn1cccc1-3 [7a, 11-Hydroxy-12-phenyl-5,6-dihydropyrrolo[2″,1″:3′,4′]pyrazino[1′,2′:1,5]pyrrolo[2,3-d] pyridazin-8(9H)-one] | > 100
COC(=O)c1c(-c2ccc(Cl)cc2Cl)c2n(c1C(=O)OC)CCn1cccc1-2 [5r, Dimethyl-1-(2,4-dichlorophenyl)-5,6-dihydrodipyrrolo[1,2-a:2′,1′-c]pyrazine-2,3-dicarboxylate] | > 100
COC(=O)c1c(-c2cccc(Br)c2)c2n(c1C(=O)OC)CCn1cccc1-2 [5m, Dimethyl-1-(3-bromophenyl)-5,6-dihydrodipyrrolo[1,2-a:2′,1′-c]pyrazine-2,3-dicarboxylate] | > 100
COC(=O)c1c(-c2cccc(Cl)c2)c2n(c1C(=O)OC)CCn1cccc1-2 [5k, Dimethyl-1-(3-chlorophenyl)-5,6-dihydrodipyrrolo[1,2-a:2′,1′-c]pyrazine-2,3-dicarboxylate] | > 100
COC(=O)c1c(-c2ccc(Br)cc2)c2n(c1C(=O)OC)CCn1cccc1-2 [5n, Dimethyl-1-(4-bromophenyl)-5,6-dihydrodipyrrolo[1,2-a:2′,1′-c]pyrazine-2,3-dicarboxylate] | > 100
COc1cc([C@@H]2c3cc4c(cc3[C@@H](O[C@@H]3O[C@@H]5CO[C@@H](C)O[C@H]5[C@H](O)[C@H]3O)[C@H]3COC(=O)[C@H]23)OCO4)cc(OC)c1O [etoposide, reference compound] | > 100
COC(=O)c1c(-c2ccc(C)cc2)c2n(c1C(=O)OC)CCn1cccc1-2 [5f, Dimethyl-1-(4-tolyl)-5,6-dihydrodipyrrolo[1,2-a:2′,1′-c]pyrazine-2,3-dicarboxylate] | > 100
COC(=O)c1c(-c2cccc([N+](=O)[O-])c2)c2n(c1C(=O)OC)CCn1cccc1-2 [5o, Dimethyl-1-(3-nitrophenyl)-5,6-dihydrodipyrrolo[1,2-a:2′,1′-c]pyrazine-2,3-dicarboxylate] | > 100
O=c1[nH]nc(O)c2c(-c3cccc(Cl)c3)c3n(c12)CCn1cccc1-3 [7i, 12-(3-Chlorophenyl)-11-hydroxy-5,6-dihydropyrrolo[2″,1″:3′,4′]pyrazino[1′,2′:1,5]pyrrolo [2,3-d]pyridazin-8(9H)-one] | > 100
O=c1[nH]nc(O)c2c(-c3ccc(Cl)cc3Cl)c3n(c12)CCn1cccc1-3 [7p, 12-(2,4-Dichlorophenyl)-11-hydroxy-5,6-dihydropyrrolo[2″,1″:3′,4′]pyrazino [1′,2′:1,5]pyrrolo[2,3-d]pyridazin-8(9H)-one] | > 100
COC(=O)c1c(-c2ccc(Cl)cc2)c2n(c1C(=O)OC)CCn1cccc1-2 [5l, Dimethyl-1-(4-chlorophenyl)-5,6-dihydrodipyrrolo[1,2-a:2′,1′-c]pyrazine-2,3-dicarboxylate] | > 100
Cc1cccc(-c2c3n(c4c(=O)[nH]nc(O)c24)CCn2cccc2-3)c1 [7d, 11-Hydroxy-12-(m-tolyl)-5,6-dihydropyrrolo[2″,1″:3′,4′]pyrazino[1′,2′:1,5]pyrrolo[2,3-d] pyridazin-8(9H)-one] | > 100
O=c1[nH]nc(O)c2c(-c3ccc(Cl)cc3)c3n(c12)CCn1cccc1-3 [7j, 12-(4-Chlorophenyl)-11-hydroxy-5,6-dihydropyrrolo[2″,1″:3′,4′]pyrazino[1′,2′:1,5] pyrrolo[2,3-d]pyridazin-8(9H)-one] | > 100
Cc1ccc(-c2c3n(c4c(=O)[nH]nc(O)c24)CCn2cccc2-3)cc1 [7e, 11-Hydroxy-12-(p-tolyl)-5,6-dihydropyrrolo[2″,1″:3′,4′]pyrazino[1′,2′:1,5]pyrrolo[2,3-d] pyridazin-8(9H)-one] | > 100
COc1cc(-c2c3n(c4c(=O)[nH]nc(O)c24)CCn2cccc2-3)cc(OC)c1OC [7q, 11-Hydroxy-12-(3,4,5-trimethoxyphenyl)-5,6-dihydropyrrolo[2″,1″:3′,4′]pyrazino [1′,2′:1,5]pyrrolo[2,3-d]pyridazin-8(9H)-one] | > 100
O=c1[nH]nc(O)c2c(-c3ccc([N+](=O)[O-])cc3)c3n(c12)CCn1cccc1-3 [7n, 11-Hydroxy-12-(4-nitrophenyl)-5,6-dihydropyrrolo[2″,1″:3′,4′]pyrazino[1′,2′:1,5] pyrrolo[2,3-d]pyridazin-8(9H)-one] | > 100

— PMC10653054 (ACS Omega, 2023)
